How the values were obtained:
[1] = molecular target: Prostaglandin G/H synthase 1 (Homo sapiens, UniProt P23219); experiment: Inhibition of purified COX1 assessed as formation of oxidized TMPD during reduction og PGG2 to PGH2 preincubated for 15 mins by chromogenic assay
Summary of the method: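 Purified COX-1, approx 20 units, in 100 mM Tris pH 8 with 2 mM genapol X-100 and 1 μM hematin. Compounds in DMSO (5% final) preincubated 15 min at 25 °C. TMPD then added, reaction started with arachidonic acid. Initial rate of TMPD oxidation read at 610 nm over first 36 s. Nonenzymatic oxidation without enzyme subtracted before computing percent inhibition.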

[2] = molecular target: T1, Prostaglandin G/H synthase 2 (Homo sapiens, UniProt P35354); experiment: Inhibition of purified COX2 assessed as formation of oxidized TMPD during reduction og PGG2 to PGH2 preincubated for 15 mins by chromogenic assay
T1 sequence (P35354 whole entry): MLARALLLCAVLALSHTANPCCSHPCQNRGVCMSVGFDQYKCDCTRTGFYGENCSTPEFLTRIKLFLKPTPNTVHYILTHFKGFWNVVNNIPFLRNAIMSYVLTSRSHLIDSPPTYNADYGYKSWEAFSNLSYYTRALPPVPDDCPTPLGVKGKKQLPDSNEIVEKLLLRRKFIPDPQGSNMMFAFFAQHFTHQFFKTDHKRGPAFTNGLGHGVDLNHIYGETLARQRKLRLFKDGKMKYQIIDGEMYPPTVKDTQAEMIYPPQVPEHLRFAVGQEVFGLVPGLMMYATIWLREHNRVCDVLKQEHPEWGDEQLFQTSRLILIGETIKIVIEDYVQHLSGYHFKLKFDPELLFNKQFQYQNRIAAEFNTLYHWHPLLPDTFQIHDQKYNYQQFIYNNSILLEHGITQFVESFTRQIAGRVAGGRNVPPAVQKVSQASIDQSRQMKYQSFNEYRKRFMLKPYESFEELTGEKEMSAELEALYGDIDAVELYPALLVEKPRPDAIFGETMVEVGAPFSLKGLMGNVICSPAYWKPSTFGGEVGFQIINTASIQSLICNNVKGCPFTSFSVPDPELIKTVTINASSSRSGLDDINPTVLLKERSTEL

[3] = molecular target: T2, Leukotriene A-4 hydrolase (Homo sapiens, UniProt P09960); experiment: Inhibition of human LTA4 hydrolase activity assessed as LTB4 production after 15 mins by ELISA
T2 sequence (P09960 whole entry): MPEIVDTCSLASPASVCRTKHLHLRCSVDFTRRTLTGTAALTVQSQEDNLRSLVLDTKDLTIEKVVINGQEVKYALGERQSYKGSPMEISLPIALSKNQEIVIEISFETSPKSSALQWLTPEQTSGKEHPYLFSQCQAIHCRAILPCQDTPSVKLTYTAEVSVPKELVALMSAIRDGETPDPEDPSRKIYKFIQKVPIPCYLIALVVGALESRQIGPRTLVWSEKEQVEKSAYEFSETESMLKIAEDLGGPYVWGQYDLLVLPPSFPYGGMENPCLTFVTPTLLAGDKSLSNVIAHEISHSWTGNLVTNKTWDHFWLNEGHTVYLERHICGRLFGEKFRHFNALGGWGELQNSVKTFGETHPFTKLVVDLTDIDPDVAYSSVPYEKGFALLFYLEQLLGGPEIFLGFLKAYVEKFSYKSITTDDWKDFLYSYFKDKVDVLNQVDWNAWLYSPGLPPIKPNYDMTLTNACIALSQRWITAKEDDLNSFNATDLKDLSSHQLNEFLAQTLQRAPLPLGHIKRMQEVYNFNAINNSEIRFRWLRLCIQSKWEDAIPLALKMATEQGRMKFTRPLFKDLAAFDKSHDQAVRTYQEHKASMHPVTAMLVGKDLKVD

[4] = molecular target: T1, Prostaglandin G/H synthase 2; experiment: Inhibition of COX2 in human whole blood assessed as inhibition of LPS-induced PGE2 production after 24 hrs by ELISA
[5] = molecular target: T2, Leukotriene A-4 hydrolase; experiment: Inhibition of LTA4 hydrolase in human whole blood assessed as inhibition of calcium ionophore A23187-induced LTB4 production after 0.5 hrs by ELISA

Sequence of Prostaglandin G/H synthase 1 (P23219 whole entry): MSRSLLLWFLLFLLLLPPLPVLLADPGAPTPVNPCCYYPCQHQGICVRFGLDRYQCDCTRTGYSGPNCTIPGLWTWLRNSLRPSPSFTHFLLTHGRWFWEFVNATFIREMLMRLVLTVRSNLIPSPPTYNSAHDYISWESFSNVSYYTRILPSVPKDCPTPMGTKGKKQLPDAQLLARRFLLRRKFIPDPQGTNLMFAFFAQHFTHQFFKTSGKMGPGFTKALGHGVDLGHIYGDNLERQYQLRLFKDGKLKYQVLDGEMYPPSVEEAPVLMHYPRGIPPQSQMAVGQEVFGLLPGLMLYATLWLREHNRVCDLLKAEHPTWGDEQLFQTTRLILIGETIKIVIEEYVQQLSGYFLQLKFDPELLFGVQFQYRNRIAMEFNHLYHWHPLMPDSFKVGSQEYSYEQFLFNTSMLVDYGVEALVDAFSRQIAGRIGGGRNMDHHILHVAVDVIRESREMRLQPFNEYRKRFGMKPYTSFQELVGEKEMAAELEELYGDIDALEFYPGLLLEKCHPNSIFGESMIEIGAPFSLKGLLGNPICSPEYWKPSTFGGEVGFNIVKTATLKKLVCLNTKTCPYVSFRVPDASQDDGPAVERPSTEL

Structure (SMILES)	IC50 [1]	IC50 [2]	IC50 [3]	IC50 [4]	IC50 [5]
O=[N+]([O-])c1ccc(Oc2ccc(OCCN3CCCC3)cc2)c([N+](=O)[O-])c1	> 100 µM	> 100 µM	> 100000 nM	> 100 µM	> 100000 nM
CS(=O)(=O)c1cccc(Oc2ccc(OCCN3CCCC3)cc2)c1	> 100 µM	> 100 µM	> 100000 nM	> 100 µM	> 100000 nM
O=[N+]([O-])c1cccnc1Oc1ccc(OCCN2CCCC2)cc1	> 100 µM	> 100 µM	2500 nM	> 100 µM	34000 nM
CS(=O)(=O)N(c1ccccc1Oc1ccc(OCCN2CCCC2)cc1)S(C)(=O)=O	> 100 µM	> 100 µM	> 100000 nM	> 100 µM	> 100000 nM
CS(=O)(=O)c1ccc(Oc2ccc(OCCN3CCCC3)cc2)c([N+](=O)[O-])c1	> 100 µM	> 100 µM	> 100000 nM	> 100 µM	> 100000 nM
CS(=O)(=O)N(c1cccc(Oc2ccc(OCCN3CCCC3)cc2)c1)S(C)(=O)=O	> 100 µM	> 100 µM	> 100000 nM	> 100 µM	> 100000 nM
FC(F)(F)c1cccc(Oc2ccc(OCCN3CCCC3)cc2)c1	> 100 µM	> 100 µM	540 nM	> 100 µM	> 100000 nM
c1cnc(Oc2ccc(OCCN3CCCC3)cc2)cn1	> 100 µM	61.6 µM	4300 nM	> 100 µM	> 100000 nM
CS(=O)(=O)c1ccccc1Oc1ccc(OCCN2CCCC2)cc1	> 100 µM	> 100 µM	> 100000 nM	> 100 µM	> 100000 nM
CS(=O)(=O)Nc1ccc([N+](=O)[O-])cc1Oc1ccccc1 [NIMESULIDE]			> 100000 nM		> 100000 nM
CS(=O)(=O)c1ccc(Oc2ccc(OCCN3CCCC3)cc2)cc1	> 100 µM	> 100 µM	> 100000 nM	> 100 µM	> 100000 nM
O=[N+]([O-])c1ccc(Oc2ccc(OCCN3CCCC3)cc2)cc1	20.4 µM	35.3 µM	370 nM	> 100 µM	690 nM
CN(c1ccccc1Oc1ccc(OCCN2CCCC2)cc1)S(C)(=O)=O	> 100 µM	92 µM	> 100000 nM	> 100 µM	> 100000 nM

The remaining compounds from weak to strong by IC50 [5], led by results:

IC50 [1]	IC50 [2]	IC50 [3]	IC50 [4]	IC50 [5]	Structure (SMILES)
61 µM	7.7 µM	680 nM	8.4 µM	6900 nM	O=[N+]([O-])c1ccccc1Oc1ccc(OCCN2CCCC2)cc1
> 100 µM	> 100 µM	3400 nM	> 100 µM	2100 nM	CS(=O)(=O)Nc1ccc(Oc2ccc(OCCN3CCCC3)cc2)cc1
> 100 µM	> 100 µM	390 nM	> 100 µM	2000 nM	FC(F)(F)c1ccc(Oc2ccc(OCCN3CCCC3)cc2)cc1
> 100 µM	> 100 µM	470 nM	13 µM	1400 nM	O=[N+]([O-])c1cccc(Oc2ccc(OCCN3CCCC3)cc2)c1
> 100 µM	> 100 µM	80 nM	> 100 µM	990 nM	Fc1ccc(Oc2ccc(OCCN3CCCC3)cc2)cc1
> 100 µM	> 100 µM	690 nM	> 100 µM	970 nM	Nc1cccc(Oc2ccc(OCCN3CCCC3)cc2)c1
> 100 µM	> 100 µM		> 100 µM	780 nM	c1ccc(Oc2ccc(OCCN3CCCC3)cc2)cc1
> 100 µM	> 100 µM	40 nM	22 µM	730 nM	Clc1ccc(Oc2ccc(OCCN3CCCC3)cc2)cc1
> 100 µM	41.4 µM	220 nM	5 µM	730 nM	FC(F)(F)c1ccccc1Oc1ccc(OCCN2CCCC2)cc1
> 100 µM	> 100 µM	580 nM	> 100 µM	670 nM	c1cc(Oc2ccc(OCCN3CCCC3)cc2)ccn1
> 100 µM	> 100 µM	110 nM	5.1 µM	290 nM	Brc1ccc(Oc2ccc(OCCN3CCCC3)cc2)cc1
> 100 µM	34.4 µM	770 nM	> 100 µM	180 nM	c1ccc(Oc2ccc(OCCN3CCCC3)cc2)nc1
> 100 µM	> 100 µM	630 nM	> 100 µM	110 nM	Nc1ccccc1Oc1ccc(OCCN2CCCC2)cc1
1.9 µM	36.3 µM	320 nM	> 100 µM	29 nM	Nc1ccc(Oc2ccc(OCCN3CCCC3)cc2)cc1

Reference: ChEMBL document CHEMBL1772961, “Discovery of dual target inhibitors against cyclooxygenases and leukotriene A4 hydrolyase” (J Med Chem, 2011)
